34 compounds from ChEMBL document CHEMBL4316611, “Design, synthesis and evaluation of novel (S)-tryptamine derivatives containing an allyl group and an aryl sulfonamide unit as anticancer agents” (Bioorg Med Chem Lett, 2019) can be followed below.

Holding throughout (format): functional, cell-based
The test system of test [1] is HeLa. As to the kind of experiment: Cytotoxicity in human HeLa cells assessed as reduction in cell viability incubated for 48 hrs by MTT assay. In outline: (§1)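 MTT viability assay; cells exposed continuously to compounds for 48 h. IC50 values reported as mean ± SD. Cisplatin served as positive control.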
(Formazan colour is commonly taken as a measure of viable cells.)

Test [2] has as its system HepG2. As to the kind of experiment: Cytotoxicity in human HepG2 cells assessed as reduction in cell viability incubated for 48 hrs by MTT assay. To be noted: HepG2, 48 h. An outline of the steps:
as §1

Test [3] relates to CNE. Kind of test: Cytotoxicity in human CNE1 cells assessed as reduction in cell viability incubated for 48 hrs by MTT assay. In outline: as §1
Test [4] relates to A549. As to the kind of experiment: Cytotoxicity in human A549 cells assessed as reduction in cell viability incubated for 48 hrs by MTT assay. To be noted: A549, 48 h. In outline: as §1

The IC50 is the concentration that inhibits the measured activity by half.

Consider `C=CC[C@@H](Cc1c[nH]c2ccccc12)NS(=O)(=O)c1ccc(F)cc1`, for which the IC50 in test [1] and in test [2] was > 100 µM throughout.
As to `CCC[C@H](N)Cc1c[nH]c2ccccc12`, the IC50 in test [3], in test [1], in test [2] and in test [4] was > 100 µM in each case.
For `C=CC[C@@H](Cc1c[nH]c2ccccc12)NS(=O)(=O)c1cccc(Br)c1`, the IC50 was found to be 48 µM in test [3], 40.5 µM in test [1], 58.9 µM in test [2] and 52.1 µM in test [4].
For `C=CC[C@@H](Cc1c[nH]c2ccccc12)NS(=O)(=O)c1cccc(C(F)(F)F)c1`, in that order: 40.7 µM, 45.1 µM, 46.9 µM and 52.1 µM.
In the same order, the values of `C=CC[C@@H](Cc1c[nH]c2ccccc12)NS(=O)(=O)c1ccccc1` are 40.8 µM, 69.5 µM, 58.4 µM and 77.1 µM.
For `C=CC[C@@H](Cc1c[nH]c2ccccc12)NS(=O)(=O)c1ccc(OC(F)(F)F)cc1`, in that order: 39.9 µM, 57.3 µM, 36 µM and 57.8 µM.
On to `C=CC[C@@H](Cc1c[nH]c2ccccc12)NS(=O)(=O)c1ccc(C)cc1`, for which the IC50 in test [1] and in test [2] was > 100 µM throughout.
For the compound `C=CC[C@@H](Cc1c[nH]c2ccccc12)NS(=O)(=O)c1ccc(C(F)(F)F)cc1Br`, the IC50 came to 34.4 µM in test [3], 39.3 µM in test [1], 42.1 µM in test [2] and 43.9 µM in test [4].
As to `C=CC[C@@H](Cc1c[nH]c2ccccc12)NS(=O)(=O)c1cc(F)c(Br)cc1F`, the IC50 in test [3] turned out to be 43.4 µM; in test [1], 58.9 µM; in test [2] it was 35.3 µM; in test [4] it was 65 µM.
In the same order, the values of `C=CC[C@@H](Cc1c[nH]c2ccccc12)NS(=O)(=O)c1ccc(C(F)(F)F)cc1Cl` are 36.1 µM, 44.8 µM, 33.1 µM and 53 µM.
In the same order, the values of `C=CC[C@@H](Cc1c[nH]c2ccccc12)NS(=O)(=O)c1ccc(C(F)(F)F)cc1[N+](=O)[O-]` are 39.3 µM, 35.7 µM, 40.4 µM and 74.2 µM.
Take `C=CC[C@@H](Cc1c[nH]c2ccccc12)NS(=O)(=O)c1ccc(Cl)cc1Cl`: the IC50 in test [3] is 42.7 µM; in test [1], 41.1 µM; in test [2] it was 55.4 µM; in test [4], 55.7 µM.
In the same order, the values of `C=CC[C@@H](Cc1c[nH]c2ccccc12)NS(=O)(=O)c1cc(C)ccc1C` are 42 µM, 45.6 µM, 44.6 µM and 48.3 µM.
With `C=CC[C@@H](Cc1c[nH]c2ccccc12)NS(=O)(=O)c1cccc2c(N(C)C)cccc12`, the IC50 was 36 µM in test [3], 34.5 µM in test [1], 52 µM in test [2] and 52.4 µM in test [4].
Regarding `C=CC[C@@H](Cc1c[nH]c2ccccc12)NS(=O)(=O)c1ccc(C(C)C)cc1`, the IC50 was 43.6 µM in test [3], 43.5 µM in test [1], 46.4 µM in test [2] and 53 µM in test [4].
Regarding `C=CC[C@@H](Cc1c[nH]c2ccccc12)NS(=O)(=O)c1ccc(Cl)c([N+](=O)[O-])c1`, the results for the half-inhibitory concentration (IC50) in test [1] and in test [2] were 53.2 µM and 89.7 µM, respectively.
`C=CC[C@@H](Cc1c[nH]c2ccccc12)NS(=O)(=O)c1cc(C(F)(F)F)cc(C(F)(F)F)c1`: the IC50 was 24.1 µM in test [3], 30.2 µM in test [1], 21.9 µM in test [2] and 35.6 µM in test [4].
For `C=CC[C@@H](Cc1c[nH]c2ccccc12)NS(=O)(=O)c1ccc(F)c(C(F)(F)F)c1`, in that order: 27 µM, 32 µM, 36.3 µM and 38.5 µM.
As for `C=CC[C@@H](Cc1c[nH]c2ccccc12)NS(=O)(=O)c1cc(Cl)c(F)cc1F`, the IC50 in test [3] worked out at 34.2 µM; in test [1], 46.9 µM; in test [2], 33.2 µM; in test [4] it was 50.7 µM.
In the case of `C=CC[C@@H](Cc1c[nH]c2ccccc12)NS(=O)(=O)c1ccc(F)cc1Cl`, the IC50 in test [1] is 61.7 µM; in test [2], 71.7 µM.
On to `C=CC[C@@H](Cc1c[nH]c2ccccc12)NS(=O)(=O)c1ccc(Br)cc1Cl`, for which the IC50 in test [3] came out at 38.5 µM; in test [1], 53.5 µM; in test [2], 54.3 µM; in test [4], 48.8 µM.
With `C=CC[C@@H](Cc1c[nH]c2ccccc12)NS(=O)(=O)c1c(C)cc(C)cc1C`, the IC50 in test [3] was determined as 31.5 µM; in test [1], 35.3 µM; in test [2] it was 37.2 µM; in test [4], 40.4 µM.
Regarding `C=CC[C@@H](Cc1c[nH]c2ccccc12)NS(=O)(=O)c1ccc(Cl)cc1[N+](=O)[O-]`, the IC50 in test [1] stood at 67.9 µM; in test [2], 71.3 µM.
For `CCC[C@@H](Cc1c[nH]c2ccccc12)NS(=O)(=O)c1ccccc1`, the IC50 in test [3] amounted to 47.1 µM; in test [1], 78.9 µM; in test [2] it was 68.7 µM; in test [4] it was 91.5 µM.
In the same order, the values of `C=CC[C@@H](Cc1c[nH]c2ccccc12)NS(=O)(=O)c1ccc(-c2ccccc2)cc1` are 34.5 µM, 34.5 µM, 43 µM and 33.6 µM.
For `C=CC[C@@H](Cc1c[nH]c2ccccc12)NS(=O)(=O)c1ccc(Cl)c(C(F)(F)F)c1`, in that order: 28.8 µM, 42.8 µM, 24.4 µM and 34.3 µM.
On to `C=CC[C@@H](Cc1c[nH]c2ccccc12)NS(=O)(=O)c1ccc(C(F)(F)F)cc1`, for which the IC50 in test [3] worked out at 38.1 µM; in test [1] it was 41.7 µM; in test [2] it was 51.8 µM; in test [4], 49.9 µM.
As to `C=CC[C@@H](Cc1c[nH]c2ccccc12)NS(=O)(=O)c1ccc(Cl)cc1F`, the IC50 in test [1] turned out to be 74.4 µM; in test [2], 78.4 µM.
`C=CC[C@@H](Cc1c[nH]c2ccccc12)NS(=O)(=O)c1c(C)c(C)cc(C)c1C`: the IC50 in test [3] came out at 26.3 µM; in test [1], 26.1 µM; in test [2] it was 24.7 µM; in test [4] it was 29.9 µM.
`C=CC[C@@H](Cc1c[nH]c2ccccc12)NS(=O)(=O)c1ccccc1Cl`: the concentration for half-maximal inhibition (IC50) in test [1] and in test [2] was > 100 µM in each case.
For the compound `C=CC[C@@H](Cc1c[nH]c2ccccc12)NS(=O)(=O)c1ccc(CCC)cc1`, the IC50 in test [1] is 67.1 µM; in test [2], 58.4 µM.
In the case of `C=CC[C@@H](Cc1c[nH]c2ccccc12)NS(=O)(=O)c1ccc(Br)c(F)c1`, the IC50 in test [1] amounted to 54.5 µM; in test [2] it was 58.1 µM.
For `C=CC[C@@H](Cc1c[nH]c2ccccc12)NS(=O)(=O)c1ccc(Br)cc1F`, in that order: 58.5 µM and 58.7 µM.
As for `C=CC[C@@H](Cc1c[nH]c2ccccc12)NS(=O)(=O)c1ccc(Br)cc1`, the 50% inhibitory concentration (IC50) in test [3] is 41.2 µM; in test [1], 61 µM; in test [2], 39.6 µM; in test [4] it was 58.6 µM.
